Measurements pooled from the literature.
Lines come from different studies, so protocols differ.
FGFR3: Fibroblast growth factor receptor 3 (FGFR3, Homo sapiens, UniProt P22607)
CDK4: Cyclin-dependent kinase 4 (CDK4, Homo sapiens, UniProt P11802)
HSD11B2: 11-beta-hydroxysteroid dehydrogenase type 2 (HSD11B2, Homo sapiens, UniProt P80365)

| Structure (SMILES) | target | assay | setting | endpoint | value |
| --- | --- | --- | --- | --- | --- |
| Clc1cccc(-c2c[nH]c3nccc(N4CCOCC4)c23)c1 | Serine/threonine-protein kinase 3 (STK3, Homo sapiens, UniProt Q13188) | thermal stability, DSF | 20 µM | ΔTm | > 8 °C |
| Cc1nn(C)cc1-c1nc2c(N3CCN(Cc4ccc(Cl)cc4)CC3)c(Cl)cnc2[nH]1 | FGFR3 | binding, competition with immobilised ligand | 1 µM | remaining binding | 70% |
| CCOC(=O)[C@H]1Cc2c(cc([N+](=O)[O-])cc2[N+](=O)[O-])[C@H](O)[C@]12C(=O)Nc1cc(Br)ccc12 | CDK4 | cell-free assay, inhibitor, TR-FRET | 1 µM | inhibition | 32.9% |
| CN1CC[C@@]2(C)c3cc(OC(=O)Nc4ccccc4)ccc3N(C)[C@@H]12 | Muscarinic acetylcholine receptor M2 (CHRM2, Homo sapiens, UniProt P08172) | ligand displacement, radioligand | 10 µM | inhibition | 7.6% |
| CCOC(=O)[C@H]1Cc2c(cc([N+](=O)[O-])cc2[N+](=O)[O-])[C@H](O)[C@]12C(=O)Nc1ccc(Br)cc12 | CDK4 | cell-free assay, inhibitor, TR-FRET | 1 µM | inhibition | 34.1% |
| C#Cc1n[nH]c2c(-c3cn([C@@H](C)c4ccccn4)c(=O)[nH]c3=O)cc(F)cc12 | FGFR3 | enzyme activity, inhibitor | 0.1 µM | inhibition | 2.9% |
| C[C@]12CC[C@H]3[C@@H](CCC4=CC(=O)CC[C@@H]43)[C@@H]1CC[C@@H]2O | HSD11B2 | enzyme activity, inhibitor | 20 µM, lysate | inhibition | < 40% |
| COc1ncccc1-c1cnn2ccc(N3CCN(C(=O)OC(C)C)CC3)nc12 | Serine/threonine-protein kinase DCLK1 (DCLK1, Homo sapiens, UniProt O15075) | binding, competition with immobilised ligand | 1 µM | remaining binding | 99% |
| Nc1ncc(-c2nc(N3CCOCC3)nc(N3CCOCC3)n2)c(C(F)F)n1 | Ribosomal protein S6 kinase alpha-1, N-terminal kinase domain (RPS6KA1, Homo sapiens, UniProt Q15418) | binding, competition with immobilised ligand | 10 µM | remaining binding | 75% |
| CCCCCCC(C)(C)c1cc(O)c2c(c1)OC(C)(C)C1CCC(=O)CC21 (stereo not shown) | HSD11B2 | enzyme activity, inhibitor | 20 µM, lysate | inhibition | < 40% |
